Test results as given in ChEMBL document CHEMBL1811752, “Synthesis and pharmacological characterization of bicyclic triple reuptake inhibitor 3-aryl octahydrocyclopenta[c]pyrrole analogues” (J Med Chem, 2011).

Tests used:
[1] = biological target: Sodium-dependent serotonin transporter (Homo sapiens, UniProt P31645); assay: Inhibition of serotonin reuptake at SERT expressed in HEK293 cells; format: cell-based
[2] = biological target: Sodium-dependent noradrenaline transporter (Homo sapiens, UniProt P23975); assay: Inhibition of norepinephrine reuptake at NET expressed in MDCK cells; format: cell-based
[3] = biological target: Sodium-dependent dopamine transporter (Homo sapiens, UniProt Q01959); assay: Inhibition of dopamine reuptake at DAT expressed in CHO-K1 cells; format: cell-based
[4] = Half life in human liver microsomes at 3 uM by LC-MS/MS analysis; format: ADME, Microsome
Outline: (§1)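 Human or mouse liver microsomes (0.5 mg/mL) incubated with 3 μM compound at 37 °C. Reaction started with NADPH and stopped with methanol containing internal standard. Loss of compound followed over 45 min by LC-MS/MS. Peak area ratio to internal standard plotted against time and the slope of the line taken.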

[5] = Half life in mouse liver microsomes at 3 uM by LC-MS/MS analysis; format: ADME, Microsome; outline: as §1
CYP1A = biological target: T1, CYP1A (Homo sapiens, UniProt P04798+P05177); assay: Inhibition of CYP1A in human liver microsomes by LC-MS/MS analysis; format: ADME, Microsome
T1 sequence (P04798 whole entry): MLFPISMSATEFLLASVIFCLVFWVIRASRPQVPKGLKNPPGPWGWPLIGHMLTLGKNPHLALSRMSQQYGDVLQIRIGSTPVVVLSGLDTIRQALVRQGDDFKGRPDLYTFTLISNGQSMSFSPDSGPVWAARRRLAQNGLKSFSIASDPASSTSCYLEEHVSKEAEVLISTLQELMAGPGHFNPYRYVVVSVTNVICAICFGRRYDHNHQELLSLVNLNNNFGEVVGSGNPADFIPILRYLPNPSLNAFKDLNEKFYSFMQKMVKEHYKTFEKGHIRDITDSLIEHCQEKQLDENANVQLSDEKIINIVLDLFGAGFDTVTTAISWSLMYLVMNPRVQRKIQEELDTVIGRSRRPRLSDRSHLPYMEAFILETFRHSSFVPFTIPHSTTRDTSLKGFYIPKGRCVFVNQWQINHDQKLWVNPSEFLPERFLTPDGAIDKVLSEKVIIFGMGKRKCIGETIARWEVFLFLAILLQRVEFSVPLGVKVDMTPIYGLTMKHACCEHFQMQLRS
T1 sequence (P05177 whole entry): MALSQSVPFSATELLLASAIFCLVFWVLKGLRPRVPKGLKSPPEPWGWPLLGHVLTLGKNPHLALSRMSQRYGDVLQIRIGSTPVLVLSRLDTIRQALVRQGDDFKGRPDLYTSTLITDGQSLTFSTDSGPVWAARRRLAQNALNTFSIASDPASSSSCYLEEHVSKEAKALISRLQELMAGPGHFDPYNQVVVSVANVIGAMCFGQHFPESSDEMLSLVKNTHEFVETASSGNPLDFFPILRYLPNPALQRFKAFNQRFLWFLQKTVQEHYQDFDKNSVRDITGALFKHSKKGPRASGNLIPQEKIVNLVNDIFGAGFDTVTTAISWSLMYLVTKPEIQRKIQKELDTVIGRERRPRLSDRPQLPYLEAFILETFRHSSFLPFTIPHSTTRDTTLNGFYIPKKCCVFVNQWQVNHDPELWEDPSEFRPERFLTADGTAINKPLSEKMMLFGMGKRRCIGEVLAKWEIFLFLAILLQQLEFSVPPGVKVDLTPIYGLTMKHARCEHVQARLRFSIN
Outline: (§2)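 Human liver microsomes incubated with isoform-specific substrates and compound, typically 0.1–25 μM. Metabolite formation read by LC-MS/MS, […]. IC50 calculated from the decrease in metabolite formation relative to vehicle control.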

Cytochrome P450 2C9 = Cytochrome P450 2C9 (Homo sapiens, UniProt P11712); assay: Inhibition of CYP2C9 in human liver microsomes by LC-MS/MS analysis; format: ADME, Microsome; outline: as §2
Cytochrome P450 2C19 = Cytochrome P450 2C19 (Homo sapiens, UniProt P33261); assay: Inhibition of CYP2C19 in human liver microsomes by LC-MS/MS analysis; format: ADME, Microsome; outline: as §2
Cytochrome P450 2D6 = Cytochrome P450 2D6 (Homo sapiens, UniProt P10635); assay: Inhibition of CYP2D6 in human liver microsomes by LC-MS/MS analysis; format: ADME, Microsome; outline: as §2
Cytochrome P450 3A4 = Cytochrome P450 3A4 (Homo sapiens, UniProt P08684); assay: Inhibition of CYP3A4 in human liver microsomes by LC-MS/MS analysis; format: ADME, Microsome; outline: as §2
[6] = biological target: Voltage-gated inwardly rectifying potassium channel KCNH2 (Homo sapiens, UniProt Q12809); assay: Inhibition of human ERG expressed in CHO cells by high throughput single cell planar patch clamp method; format: cell-based
Mus musculus [7] = assay: Antidepressant activity in po dosed mouse assessed as reduction of immobility time after 60 mins by tail suspension test; format: functional, organism-based
Outline: (§3)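 Mouse tail suspension test, male mice (10–12 per group, blind). Single oral dose in 5% transcutol in saline, 60 min pretreatment. Immobility recorded automatically for 5 min. Compared with vehicle group. Desipramine 100 mg/kg PO used as reference. One-way ANOVA with Dunnett's post test, p < 0.05.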

Mus musculus [8] = assay: Antidepressant activity in mouse assessed as reduction of immobility time at 10 mg/kg, po after 60 mins by tail suspension test relative to control; format: functional; design: scale not given: the % may be the effect or the level left; outline: as §3
Mus musculus [9] = assay: Antidepressant activity in mouse assessed as reduction of immobility time at 30 mg/kg, po after 60 mins by tail suspension test relative to control; format: functional; design: scale not given: the % may be the effect or the level left; outline: as §3
Mus musculus [10] = assay: Antidepressant activity in mouse assessed as reduction of immobility time at 100 mg/kg, po after 60 mins by tail suspension test relative to control; format: functional; design: scale not given: the % may be the effect or the level left; outline: as §3
Plasma [11] = assay: Plasma concentration in mouse at 3 mg/kg, po; format: ADME, organism-based; design: dose 3 mg/kg, route oral; details: in vivo
Outline: (§4)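 Male mice dosed orally at 3, 10 or 30 mg/kg in 5% transcutol/saline, 60 min before the tail suspension test. Terminal whole brain (ng/g) and plasma (ng/mL) samples taken from the test animals. Brain/plasma ratio derived from these levels.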

Brain [12] = assay: Drug level in mouse brain at 3 mg/kg, po; format: ADME, organism-based; design: dose 3 mg/kg, route oral; details: in vivo; outline: as §4
Plasma [13] = assay: Plasma concentration in mouse at 10 mg/kg, po; format: ADME, organism-based; design: dose 10 mg/kg, route oral; details: in vivo; outline: as §4
Brain [14] = assay: Drug level in mouse brain at 10 mg/kg, po; format: ADME, organism-based; design: dose 10 mg/kg, route oral; details: in vivo; outline: as §4
Plasma [15] = assay: Plasma concentration in mouse at 30 mg/kg, po; format: ADME, organism-based; design: dose 30 mg/kg, route oral; details: in vivo; outline: as §4
Brain [16] = assay: Drug level in mouse brain at 30 mg/kg, po; format: ADME, organism-based; design: dose 30 mg/kg, route oral; details: in vivo; outline: as §4
Mus musculus [17] = assay: Toxicity in mouse assessed as increase of spontaneous locomotor activity at 30 mg/kg, po measured for 5 mins; format: organism-based; design: dose 30 mg/kg, route oral; details: in vivo
[18] = Ratio of drug level in brain to plasma in po dosed mouse; format: ADME, organism-based; details: brain and plasma, read-out: BPR; outline: as §4
Plasma [19] = assay: Plasma concentration in mouse assessed as (3aR,6aS)-3a-(3,4-dichlorophenyl)octahydrocyclopenta[c]pyrrole level at 3 mg/kg, po; format: ADME, organism-based; design: dose 3 mg/kg, route oral; details: in vivo; outline: as §4
Brain [20] = assay: Drug level in mouse brain assessed as (3aR,6aS)-3a-(3,4-dichlorophenyl)octahydrocyclopenta[c]pyrrole level at 3 mg/kg, po; format: ADME, organism-based; design: dose 3 mg/kg, route oral; details: in vivo; outline: as §4
Plasma [21] = assay: Plasma concentration in mouse assessed as (3aR,6aS)-3a-(3,4-dichlorophenyl)octahydrocyclopenta[c]pyrrole level at 10 mg/kg, po; format: ADME, organism-based; design: dose 10 mg/kg, route oral; details: in vivo; outline: as §4
Brain [22] = assay: Drug level in mouse brain assessed as (3aR,6aS)-3a-(3,4-dichlorophenyl)octahydrocyclopenta[c]pyrrole level at 10 mg/kg, po; format: ADME, organism-based; design: dose 10 mg/kg, route oral; details: in vivo; outline: as §4
Plasma [23] = assay: Plasma concentration in mouse assessed as (3aR,6aS)-3a-(3,4-dichlorophenyl)octahydrocyclopenta[c]pyrrole level at 30 mg/kg, po; format: ADME, organism-based; design: dose 30 mg/kg, route oral; details: in vivo; outline: as §4
Brain [24] = assay: Drug level in mouse brain assessed as (3aR,6aS)-3a-(3,4-dichlorophenyl)octahydrocyclopenta[c]pyrrole level at 30 mg/kg, po; format: ADME, organism-based; design: dose 30 mg/kg, route oral; details: in vivo; outline: as §4

Sequence of Cytochrome P450 2C9 (P11712 whole entry): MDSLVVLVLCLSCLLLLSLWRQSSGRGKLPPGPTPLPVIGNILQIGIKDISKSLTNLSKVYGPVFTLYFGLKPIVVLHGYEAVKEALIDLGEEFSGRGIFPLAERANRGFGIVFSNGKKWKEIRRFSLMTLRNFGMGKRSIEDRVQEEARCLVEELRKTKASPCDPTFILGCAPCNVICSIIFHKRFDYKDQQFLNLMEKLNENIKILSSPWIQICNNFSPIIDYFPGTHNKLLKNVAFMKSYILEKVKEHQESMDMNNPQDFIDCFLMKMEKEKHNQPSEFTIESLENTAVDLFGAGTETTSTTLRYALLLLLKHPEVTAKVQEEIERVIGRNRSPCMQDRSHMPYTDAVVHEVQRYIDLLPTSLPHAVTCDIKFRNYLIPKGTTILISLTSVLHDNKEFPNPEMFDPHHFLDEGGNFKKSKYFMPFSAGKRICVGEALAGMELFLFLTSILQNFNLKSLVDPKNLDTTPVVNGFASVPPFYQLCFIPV
Sequence of Cytochrome P450 3A4 (P08684 whole entry): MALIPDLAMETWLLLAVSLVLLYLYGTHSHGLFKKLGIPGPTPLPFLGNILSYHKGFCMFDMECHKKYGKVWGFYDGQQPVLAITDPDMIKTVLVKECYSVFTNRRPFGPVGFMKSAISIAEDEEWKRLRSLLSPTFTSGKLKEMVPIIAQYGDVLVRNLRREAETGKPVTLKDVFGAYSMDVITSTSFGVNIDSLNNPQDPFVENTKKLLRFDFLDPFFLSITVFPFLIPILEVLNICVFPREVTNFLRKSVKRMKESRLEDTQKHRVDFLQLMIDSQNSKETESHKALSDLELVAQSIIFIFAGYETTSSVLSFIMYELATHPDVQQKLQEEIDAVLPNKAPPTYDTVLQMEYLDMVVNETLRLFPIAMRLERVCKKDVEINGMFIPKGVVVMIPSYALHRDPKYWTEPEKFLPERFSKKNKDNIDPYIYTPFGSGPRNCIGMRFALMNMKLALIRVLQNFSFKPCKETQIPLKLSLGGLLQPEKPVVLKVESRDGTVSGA
Sequence of Cytochrome P450 2C19 (P33261 whole entry): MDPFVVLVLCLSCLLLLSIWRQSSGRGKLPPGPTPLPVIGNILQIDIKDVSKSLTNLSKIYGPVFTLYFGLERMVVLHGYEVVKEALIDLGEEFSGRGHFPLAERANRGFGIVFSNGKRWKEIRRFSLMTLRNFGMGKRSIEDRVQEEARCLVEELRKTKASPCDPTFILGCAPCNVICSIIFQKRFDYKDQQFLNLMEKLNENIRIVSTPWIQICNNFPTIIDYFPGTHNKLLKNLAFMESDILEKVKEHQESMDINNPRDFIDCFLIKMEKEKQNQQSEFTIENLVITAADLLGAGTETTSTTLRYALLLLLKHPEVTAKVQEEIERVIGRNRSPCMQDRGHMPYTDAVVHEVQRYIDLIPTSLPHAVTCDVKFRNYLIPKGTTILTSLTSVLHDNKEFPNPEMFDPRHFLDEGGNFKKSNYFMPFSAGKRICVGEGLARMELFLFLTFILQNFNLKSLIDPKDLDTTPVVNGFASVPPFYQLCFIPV
Sequence of Sodium-dependent noradrenaline transporter (P23975 whole entry): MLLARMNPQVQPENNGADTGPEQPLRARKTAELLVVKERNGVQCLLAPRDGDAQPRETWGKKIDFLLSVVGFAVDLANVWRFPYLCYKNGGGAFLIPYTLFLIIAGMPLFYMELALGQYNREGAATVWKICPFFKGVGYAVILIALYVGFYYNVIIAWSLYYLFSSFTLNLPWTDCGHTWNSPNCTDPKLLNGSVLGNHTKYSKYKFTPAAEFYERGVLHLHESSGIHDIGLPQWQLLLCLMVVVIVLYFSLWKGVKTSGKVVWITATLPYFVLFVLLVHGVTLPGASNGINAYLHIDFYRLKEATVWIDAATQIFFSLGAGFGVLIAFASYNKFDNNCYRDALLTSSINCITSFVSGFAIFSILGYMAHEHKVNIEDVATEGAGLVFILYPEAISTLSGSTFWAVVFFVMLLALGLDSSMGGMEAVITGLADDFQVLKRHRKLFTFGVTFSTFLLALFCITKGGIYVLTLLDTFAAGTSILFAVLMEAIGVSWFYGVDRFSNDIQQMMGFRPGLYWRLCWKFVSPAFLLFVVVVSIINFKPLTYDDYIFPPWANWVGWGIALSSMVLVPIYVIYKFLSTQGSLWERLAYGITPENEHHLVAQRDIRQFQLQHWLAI
Sequence of Sodium-dependent serotonin transporter (P31645 whole entry): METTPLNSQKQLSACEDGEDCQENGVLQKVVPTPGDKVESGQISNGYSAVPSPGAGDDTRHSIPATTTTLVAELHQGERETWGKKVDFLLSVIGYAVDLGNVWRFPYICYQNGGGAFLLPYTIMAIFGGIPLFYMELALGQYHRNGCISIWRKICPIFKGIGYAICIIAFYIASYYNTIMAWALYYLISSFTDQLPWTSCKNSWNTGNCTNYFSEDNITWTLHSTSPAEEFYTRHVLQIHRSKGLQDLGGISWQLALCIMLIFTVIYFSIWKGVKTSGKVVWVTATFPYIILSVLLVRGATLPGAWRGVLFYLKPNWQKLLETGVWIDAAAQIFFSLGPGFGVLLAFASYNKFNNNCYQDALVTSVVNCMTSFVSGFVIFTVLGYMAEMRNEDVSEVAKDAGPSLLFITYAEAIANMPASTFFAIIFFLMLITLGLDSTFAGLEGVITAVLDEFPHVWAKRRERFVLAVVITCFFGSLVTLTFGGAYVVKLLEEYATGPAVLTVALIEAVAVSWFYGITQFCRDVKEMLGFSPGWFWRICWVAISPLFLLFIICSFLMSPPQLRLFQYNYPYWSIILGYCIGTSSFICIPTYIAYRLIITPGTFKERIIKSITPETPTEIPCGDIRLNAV
Sequence of Voltage-gated inwardly rectifying potassium channel KCNH2 (Q12809 whole entry): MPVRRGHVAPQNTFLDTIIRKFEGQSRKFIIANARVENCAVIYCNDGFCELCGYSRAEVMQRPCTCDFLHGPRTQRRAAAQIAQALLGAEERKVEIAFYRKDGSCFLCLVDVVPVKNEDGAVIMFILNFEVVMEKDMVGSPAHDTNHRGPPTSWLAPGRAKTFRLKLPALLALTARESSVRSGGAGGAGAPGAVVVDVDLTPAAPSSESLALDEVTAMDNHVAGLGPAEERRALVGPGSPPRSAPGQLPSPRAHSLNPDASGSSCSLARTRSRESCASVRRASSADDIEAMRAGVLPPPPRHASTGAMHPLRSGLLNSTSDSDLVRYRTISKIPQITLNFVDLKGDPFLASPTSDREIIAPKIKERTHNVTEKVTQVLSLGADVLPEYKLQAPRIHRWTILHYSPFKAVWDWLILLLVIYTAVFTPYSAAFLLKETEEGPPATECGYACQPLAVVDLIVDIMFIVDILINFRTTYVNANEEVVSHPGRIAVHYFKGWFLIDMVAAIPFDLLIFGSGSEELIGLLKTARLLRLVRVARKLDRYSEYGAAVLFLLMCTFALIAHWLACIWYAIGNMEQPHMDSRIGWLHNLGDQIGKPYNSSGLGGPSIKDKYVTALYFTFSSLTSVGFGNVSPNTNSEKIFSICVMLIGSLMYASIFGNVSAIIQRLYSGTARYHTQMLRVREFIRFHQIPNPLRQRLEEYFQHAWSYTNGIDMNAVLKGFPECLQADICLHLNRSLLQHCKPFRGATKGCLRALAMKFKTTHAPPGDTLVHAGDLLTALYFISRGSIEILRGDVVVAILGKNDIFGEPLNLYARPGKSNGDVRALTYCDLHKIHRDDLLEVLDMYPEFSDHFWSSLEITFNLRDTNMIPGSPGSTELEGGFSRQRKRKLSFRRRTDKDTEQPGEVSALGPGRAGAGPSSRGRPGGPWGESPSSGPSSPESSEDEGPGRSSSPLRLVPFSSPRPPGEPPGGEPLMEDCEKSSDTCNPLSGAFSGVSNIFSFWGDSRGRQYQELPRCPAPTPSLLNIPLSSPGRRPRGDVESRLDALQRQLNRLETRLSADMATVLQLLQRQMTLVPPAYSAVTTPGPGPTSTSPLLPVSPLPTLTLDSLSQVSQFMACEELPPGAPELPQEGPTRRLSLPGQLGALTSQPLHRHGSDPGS
Sequence of Sodium-dependent dopamine transporter (Q01959 whole entry): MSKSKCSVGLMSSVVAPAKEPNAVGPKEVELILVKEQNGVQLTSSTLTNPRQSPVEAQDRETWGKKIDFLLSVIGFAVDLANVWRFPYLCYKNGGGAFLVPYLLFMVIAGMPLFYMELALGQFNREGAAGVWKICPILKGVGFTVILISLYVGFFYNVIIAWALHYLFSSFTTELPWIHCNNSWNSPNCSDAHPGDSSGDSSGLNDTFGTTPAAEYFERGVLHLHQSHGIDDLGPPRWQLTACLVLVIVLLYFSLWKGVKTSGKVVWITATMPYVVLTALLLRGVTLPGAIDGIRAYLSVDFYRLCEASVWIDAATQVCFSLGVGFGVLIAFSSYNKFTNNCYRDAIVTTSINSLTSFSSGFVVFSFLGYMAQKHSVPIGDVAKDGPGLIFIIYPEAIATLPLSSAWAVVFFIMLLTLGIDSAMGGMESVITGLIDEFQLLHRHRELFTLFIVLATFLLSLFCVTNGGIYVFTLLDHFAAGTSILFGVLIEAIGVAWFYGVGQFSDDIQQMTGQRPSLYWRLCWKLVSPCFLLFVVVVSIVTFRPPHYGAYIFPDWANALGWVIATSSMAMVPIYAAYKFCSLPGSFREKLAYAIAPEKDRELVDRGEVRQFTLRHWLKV
Sequence of Cytochrome P450 2D6 (P10635 whole entry): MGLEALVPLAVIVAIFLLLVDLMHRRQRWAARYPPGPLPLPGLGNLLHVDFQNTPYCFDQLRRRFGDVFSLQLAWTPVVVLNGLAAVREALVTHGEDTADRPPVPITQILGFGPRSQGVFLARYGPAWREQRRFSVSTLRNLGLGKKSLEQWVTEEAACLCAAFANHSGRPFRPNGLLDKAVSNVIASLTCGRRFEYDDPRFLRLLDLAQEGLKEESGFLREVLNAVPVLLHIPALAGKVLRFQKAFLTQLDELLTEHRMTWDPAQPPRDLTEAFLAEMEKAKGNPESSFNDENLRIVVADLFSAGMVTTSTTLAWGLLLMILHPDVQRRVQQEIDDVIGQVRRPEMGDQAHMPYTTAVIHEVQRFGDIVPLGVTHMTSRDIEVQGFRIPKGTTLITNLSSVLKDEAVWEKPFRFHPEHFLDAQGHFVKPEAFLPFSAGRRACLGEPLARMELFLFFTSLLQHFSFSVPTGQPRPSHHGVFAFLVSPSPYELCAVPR

SMILES	IC50 [1] [µM]	IC50 [2] [µM]	IC50 [3] [µM]	half-life at 3 µM [4] [min]	half-life at 3 µM [5] [min]	IC50 (CYP1A) [µM]	IC50 (Cytochrome P450 2C9) [µM]	IC50 (Cytochrome P450 2C19) [µM]	IC50 (Cytochrome P450 2D6) [µM]	IC50 (Cytochrome P450 3A4) [µM]	IC50 [6] [µM]	other results
Clc1ccc([C@]23CCC[C@H]2CNC3)cc1Cl (single isomer, unassigned)	0.501	0.209	0.141	22	56	0.53	4.01	1.9	2.47	9.17	6.4	
Clc1ccc([C@@]23CCC[C@@H]2CNC3)cc1Cl [listing 1 of 2 here]												Activity (Mus musculus [7]): Dose-dependent effect
Clc1ccc([C@@]23CCCC[C@@H]2CNC3)cc1Cl	0.0912	0.204	0.0832	> 300	> 300	6.14	> 25	> 25	7.93	12.8	3.64	
Clc1ccc([C@@]23CCC[C@@H]2CNC3)cc1Cl [listing 2 of 2 here]	0.049	0.107	0.123	262	91	18.7	> 25	11.9	6.96	> 5	5.28	
CN1C[C@@H]2CCCC[C@]2(c2ccc(Cl)c(Cl)c2)C1	0.107	0.141	0.0141	62	35	3	> 25	> 25	8	5.28	2.32	
CN1C[C@H]2CCCC[C@@]2(c2ccc(Cl)c(Cl)c2)C1 (single isomer, unassigned)	0.00977	0.0562	0.055	125	45	> 25	> 25	11.9	1.1	6.5	4.14	Activity (Mus musculus [8]): 13%; Activity (Mus musculus [9]): 16%; Activity (Mus musculus [10]): 28%; Activity (Mus musculus [7]): Dose-dependent effect; Cp (Plasma [11]): 14 ng/mL; Drug uptake (Brain [12]): 294 ng/g; Cp (Plasma [13]): 50 ng/mL; Drug uptake (Brain [14]): 1054 ng/g; Cp (Plasma [15]): 181 ng/mL; Drug uptake (Brain [16]): 4203 ng/g; Activity (Mus musculus [17]): Non-toxic; Kp [18]: 5; Cp (Plasma [19]): 114 ng/mL; Drug uptake (Brain [20]): 440 ng/g; Cp (Plasma [21]): 417 ng/mL; Drug uptake (Brain [22]): 1878 ng/g; Cp (Plasma [23]): 1228 ng/mL; Drug uptake (Brain [24]): 6193 ng/g
Clc1ccc([C@]23CCCC[C@H]2CNC3)cc1Cl	0.0977	0.178	0.457	> 300	> 300	7.96	> 25	> 25	2.65	8.39	6.48	
CCN1C[C@H]2CCCC[C@@]2(c2ccc(Cl)c(Cl)c2)C1	0.0457	0.0269	0.0251	68	52	> 25	> 5	17.9	0.25	> 5	4.73	
CCN1C[C@@H]2CCCC[C@]2(c2ccc(Cl)c(Cl)c2)C1 (single isomer, unassigned)	0.0692	0.038	0.01	55	33	4.23	> 5	> 25	2.92	> 5	4.33	
